Test results taken from ChEMBL document CHEMBL4196201, “Discovery of N-(4-{[5-Fluoro-7-(2-methoxyethoxy)quinazolin-4-yl]amino}phenyl)-2-[4-(propan-2-yl)-1 H-1,2,3-triazol-1-yl]acetamide (AZD3229), a Potent Pan-KIT Mutant Inhibitor for the Treatment of Gastrointestinal Stromal Tumors” (J Med Chem, 2018).
In brackets after ≈: the same amount, converted by molar mass. Activity calls are given as the source filed them. The calls are words filed in the database; no cut-off is given here.

Columns and labels:
[1] = Protein binding in dog plasma assessed as unbound fraction level; type: ADME, cell-free, Canis lupus familiaris
[2] = Half life in dog rat at […], po; type: ADME, organism-based, Canis lupus familiaris; conditions: in vivo
[3] = test system: Mast/stem cell growth factor receptor Kit (Homo sapiens), P10721 [V560D]
[4] = target: Mast/stem cell growth factor receptor Kit (Homo sapiens) (UniProt P10721)
[5] = Protein binding in mouse plasma assessed as unbound fraction level; type: ADME, cell-free
BaF3 [6] = assay: Antitumor activity against mouse BA/F3 cells expressing Kit exon 11 deletion (557 to 558 residues) and V654 mutant (unknown origin) allografted in CB17 SCID mouse assessed as tumor regression at 20 mg/kg, po bid measured on last day of dosing; type: functional
How it was run: (§1)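 Ba/F3 cells bearing the KIT exon 11 del/D816H or exon 11 del/V654A mutation were grown as allografts in mice. Compounds were given p.o. once (QD) or twice daily (BD), and vehicle was given BD p.o. Tumor growth inhibition and regression (%) were taken on the last day of dosing. p-values were calculated relative to vehicle.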

[7] = Intrinsic clearance in human hepatocytes assessed per million cells; type: ADME, cell-based, Hepatocyte; conditions: read-out: CLH
[8] = Solubility in pH 6.5 phosphate buffer at 37 degC; type: physicochemical
How it was run: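 Solubility of crystalline Form A was measured in pH6.5 phosphate buffer at 37°C.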

[9] = test system: Mast/stem cell growth factor receptor Kit (Homo sapiens), P10721 [UNDEFINED MUTATION]
[10] = Cytotoxicity in mouse parental BA/F3 cells incubated for 72 hrs by MTS assay; type: cell-based, BaF3
Mus musculus [11] = assay: Inhibition of Kit exon 11 deletion (557 to 558 residues) and D816H mutant (unknown origin) transfected in mouse BA/F3 cells allografted in CB17 SCID mouse assessed as reduction in ERK phosphorylation at 20 mg/kg, po administered as single dose measured after 24 hrs; type: functional, organism-based
How it was run: (§2)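 A single 20 mg/kg p.o. dose was given to mice carrying exon 11 del/D816H Ba/F3 allografts. Tumor pKIT, pERK and pAKT were measured over a timecourse, with free compound cover tracked in the same study.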

BaF3 [12] = assay: Antitumor activity against mouse BA/F3 cells expressing Kit exon 11 deletion (557 to 558 residues) and V654 mutant (unknown origin) allografted in CB17 SCID mouse assessed as tumor regression at 2 mg/kg, po bid measured on last day of dosing; type: functional; how it was run: as §1
Mus musculus [13] = assay: Inhibition of Kit exon 11 deletion (557 to 558 residues) and D816H mutant (unknown origin) transfected in mouse BA/F3 cells allografted in CB17 SCID mouse assessed as reduction in AKT phosphorylation at 20 mg/kg, po administered as single dose measured after 8 hrs; type: functional, organism-based; how it was run: as §2
Mus musculus [14] = assay: Inhibition of Kit exon 11 deletion (557 to 558 residues) and D816H mutant (unknown origin) transfected in mouse BA/F3 cells allografted in CB17 SCID mouse assessed as reduction in ERK phosphorylation at 20 mg/kg, po administered as single dose measured after 8 hrs; type: functional, organism-based; how it was run: as §2
[15] = test system: Mast/stem cell growth factor receptor Kit (Homo sapiens), P10721 [UNDEFINED MUTATION]; remark: listed apart in the source
[16] = Volume of distribution at steady state in Han Wistar rat at 1 umol/kg, iv; type: ADME, organism-based; conditions: in vivo, read-out: Vdss
How it was run: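 Han Wistar rat PK study using an iv dose of 1 μMol/kg and an oral dose of 2.1 μMol/kg. Clearance, Vdss, t1/2 and F% were derived.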

[17] = test system: Mast/stem cell growth factor receptor Kit (Homo sapiens), P10721 [V560D,V654A]
[18] = Efflux ratio in human Caco2 cells at 10 uM at pH 6.5; conditions: Caco-2, pH 6.5
[19] = Oral bioavailability in Han Wistar rat at […]; type: ADME, organism-based; conditions: in vivo
BaF3 [20] = assay: Antitumor activity against mouse BA/F3 cells expressing Kit exon 11 deletion (557 to 558 residues) and D816H mutant (unknown origin) allografted in CB17 SCID mouse assessed as inhibition of tumor growth at 2 mg/kg, po bid measured on last day of dosing; type: functional; conditions: read-out: TGI; how it was run: as §1
[21] = target: Mast/stem cell growth factor receptor Kit (Homo sapiens) (UniProt P10721); remark: listed apart in the source

Chain of Mast/stem cell growth factor receptor Kit (Homo sapiens), P10721 [UNDEFINED MUTATION] (P10721 whole entry, looked up, change not shown): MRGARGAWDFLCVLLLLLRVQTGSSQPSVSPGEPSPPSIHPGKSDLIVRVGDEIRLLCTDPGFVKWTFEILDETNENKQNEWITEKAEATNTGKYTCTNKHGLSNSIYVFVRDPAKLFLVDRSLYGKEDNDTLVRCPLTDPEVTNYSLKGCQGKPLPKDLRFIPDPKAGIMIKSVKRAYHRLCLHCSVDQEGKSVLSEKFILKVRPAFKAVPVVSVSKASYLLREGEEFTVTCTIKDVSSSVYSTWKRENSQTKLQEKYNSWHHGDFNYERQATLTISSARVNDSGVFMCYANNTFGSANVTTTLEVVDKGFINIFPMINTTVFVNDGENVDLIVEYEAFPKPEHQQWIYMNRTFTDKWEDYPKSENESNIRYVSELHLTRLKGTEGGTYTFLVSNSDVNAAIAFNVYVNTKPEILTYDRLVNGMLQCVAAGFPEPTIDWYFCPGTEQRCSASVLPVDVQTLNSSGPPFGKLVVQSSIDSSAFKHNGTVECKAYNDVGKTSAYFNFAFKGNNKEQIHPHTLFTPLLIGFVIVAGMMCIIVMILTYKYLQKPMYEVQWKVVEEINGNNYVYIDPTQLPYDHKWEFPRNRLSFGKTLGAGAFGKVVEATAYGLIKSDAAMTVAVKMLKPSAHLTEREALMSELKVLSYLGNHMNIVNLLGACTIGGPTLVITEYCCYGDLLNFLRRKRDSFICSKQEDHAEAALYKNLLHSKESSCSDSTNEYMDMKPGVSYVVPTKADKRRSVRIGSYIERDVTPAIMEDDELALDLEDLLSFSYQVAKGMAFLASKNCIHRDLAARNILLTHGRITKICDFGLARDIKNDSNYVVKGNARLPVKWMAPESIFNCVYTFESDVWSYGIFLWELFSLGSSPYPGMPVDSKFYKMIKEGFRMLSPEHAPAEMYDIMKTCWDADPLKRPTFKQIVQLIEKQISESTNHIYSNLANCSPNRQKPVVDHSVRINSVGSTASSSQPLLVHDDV
Chain of Mast/stem cell growth factor receptor Kit (Homo sapiens) (P10721 whole entry): as the sequence (P10721 whole entry, looked up, change not shown) above
Chain of Mast/stem cell growth factor receptor Kit (Homo sapiens), P10721 [V560D] (P10721 whole entry V560D): as the sequence (P10721 whole entry, looked up, change not shown) above, with V560D counted along it
Chain of Mast/stem cell growth factor receptor Kit (Homo sapiens), P10721 [V560D,V654A] (P10721 whole entry V560D/V654A): as the sequence (P10721 whole entry, looked up, change not shown) above, with V560D, V654A counted along it

COCCOc1cc(F)c2c(Nc3ccc(NC(=O)Cn4cc(C(C)C)nn4)cc3)ncnc2c1
fraction unbound [1]: 0.068 | half-life [2]: 4 h | GI50 [3]: 1 nM | GI50 [4]: 2 nM | fraction unbound [5]: 0.049 | Activity (BaF3 [6]): 85% | hepatocyte CLint [7]: < 1 µL/min/1e6 cells | solubility [8]: 6 µM (≈ 2.88 µg/mL) | GI50 [9]: 3 nM | GI50 at 72 h [10]: > 10000 nM | inhibition (Mus musculus [11]): Active | Activity (BaF3 [12]): 44% | inhibition (Mus musculus [13]): Active | inhibition (Mus musculus [14]): Active | GI50 [15]: 4 nM | Vd [16]: 0.6 L/kg | GI50 [17]: 7 nM | efflux ratio at 10 µM [18]: 2.6 | bioavailability [19]: 79% | inhibition in vivo at 2 mg/kg (BaF3 [20]): 5% | GI50 [21]: 22 nM
